# In ChEMBL document CHEMBL1136118, “N- and C-terminal modifications of negamycin” (Bioorg Med Chem Lett, 2003):
# Experiments:
# Format in all cases: functional
# Enterobacter cloacae = experiment: In vitro antibacterial activity against Enterobacter cloacae ATCC 35030
# Method in brief: (§1)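 Broth microdilution MIC in Mueller–Hinton broth supplemented with 50% human serum; inoculum 5 × 10⁵ cfu/mL. MG1655 tolC is an efflux pump mutant.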
# Escherichia coli [1] = experiment: In vitro antibacterial activity against Escherichia coli MG1655 tolC; method in brief: as §1
# Escherichia coli [2] = experiment: Inhibitory activity against protein synthesis of Escherichia coli S30 by cell-free transcription/translation coupled assay
# Method in brief: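 Coupled transcription/translation in E. coli S30 extract with pGEMbgal DNA template; compounds preincubated with reaction mixture 10 min before template addition; after 1 h incubation ONPG added and β-galactosidase activity read at 420 nm.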
# Escherichia coli [3] = experiment: In vitro antibacterial activity against Escherichia coli ATCC 25922; method in brief: as §1
# Escherichia coli [4] = experiment: In vitro antibacterial activity against Escherichia coli MG1655; method in brief: as §1
# Klebsiella pneumoniae = experiment: In vitro antibacterial activity against Klebsiella pneumoniae […]; method in brief: as §1
# Pseudomonas aeruginosa = experiment: In vitro antibacterial activity against Pseudomonas aeruginosa PA013; method in brief: as §1
# Staphylococcus aureus = experiment: In vitro antibacterial activity against Staphylococcus aureus ATCC 25293; method in brief: as §1
# Streptococcus pneumoniae = experiment: In vitro antibacterial activity against Streptococcus pneumoniae VSPN1005; method in brief: as §1
# Mus musculus = experiment: In vivo efficacy in Escherichia coli murine septicemia model
# Method in brief: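 Mice infected ip with approximately 1 × 10⁵ cfu E. coli ATCC25922; compound given iv at 1 and 5 h post-infection; survival followed for 7 days; ED₅₀ calculated by non-linear regression.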
SMILES,MIC (Enterobacter cloacae) [µg/mL],MIC (Escherichia coli [1]) [µg/mL],IC50 (Escherichia coli [2]) [µM],MIC (Escherichia coli [3]) [µg/mL],MIC (Escherichia coli [4]) [µg/mL],MIC (Klebsiella pneumoniae) [µg/mL],MIC (Pseudomonas aeruginosa) [µg/mL],MIC (Staphylococcus aureus) [µg/mL],MIC (Streptococcus pneumoniae) [µg/mL],ED50 (Mus musculus) [mg/kg]
CN(CC(=O)O)NC(=O)C[C@H](N)CC(O)CN1CC[C@@H](N)C1 (some centres undefined),> 256,> 256,> 80,> 256,> 256,> 256,> 256,> 256,> 256,
CN(CC(=O)O)NC(=O)C[C@H](N)CC(O)CN1CCNCC1 (some centres undefined),> 256,> 256,> 80,> 256,> 256,> 256,> 256,> 256,> 256,
CN(CP(=O)(O)O)NC(=O)C[C@H](N)C[C@@H](O)CN,> 256,> 256,> 80,> 256,> 256,> 256,> 256,> 256,> 256,
CC(ONC(=O)C[C@H](N)C[C@@H](O)CN)C(=O)O (some centres undefined),> 256,> 256,> 80,> 256,> 256,> 256,> 256,> 256,> 256,
NC[C@H](O)C[C@@H](N)CC(=O)NN1CCC[C@@H]1C(=O)O,> 256,> 256,> 80,> 256,> 256,> 256,> 256,> 256,> 256,
CN(CC(=O)O)NC(=O)C[C@H](N)C[C@@H](O)CNC(N)=O,> 256,> 256,> 80,> 256,> 256,> 256,> 256,> 256,,
CN(CC(=O)O)NC(=O)C[C@H](N)C[C@@H](O)CN=C(N)N,> 256,128,> 80,> 256,> 256,> 256,> 256,> 256,,
CN(CC(=O)O)NC(=O)C[C@H](N)C[C@H](O)CCN,> 256,> 256,> 80,> 256,> 256,> 256,> 256,> 256,> 256,
CCCNC[C@H](O)C[C@@H](N)CC(=O)NN(C)CC(=O)O,> 256,> 256,20.3,> 256,> 256,> 256,> 256,> 256,> 256,
NC[C@H](O)C[C@@H](N)CC(=O)NN1CCC[C@H]1C(=O)O,> 256,> 256,> 80,> 256,> 256,> 256,> 256,> 256,> 256,

# More lines, main results first:
MIC (Enterobacter cloacae) [µg/mL],MIC (Escherichia coli [1]) [µg/mL],IC50 (Escherichia coli [2]) [µM],MIC (Escherichia coli [3]) [µg/mL],MIC (Escherichia coli [4]) [µg/mL],MIC (Klebsiella pneumoniae) [µg/mL],MIC (Pseudomonas aeruginosa) [µg/mL],MIC (Staphylococcus aureus) [µg/mL],MIC (Streptococcus pneumoniae) [µg/mL],SMILES,ED50 (Mus musculus) [mg/kg]
> 256,> 256,> 80,> 256,> 256,> 256,> 256,> 256,> 256,CC(C)CCCNC[C@H](O)C[C@@H](N)CC(=O)NN(C)CC(=O)O,
> 256,> 256,> 80,> 256,> 256,> 256,> 256,> 256,> 256,CN(Cc1nn[nH]n1)NC(=O)C[C@H](N)C[C@@H](O)CN,
64,16,0.8,64,32,32,> 128,> 128,128,CN(CC(=O)O)NC(=O)C[C@H](N)C[C@@H](O)CNCc1ccccc1,
> 256,> 256,> 80,> 256,> 256,> 256,> 256,> 256,> 256,CN(CC(=O)O)NC(=O)C[C@H](N)CC(O)CN1CC[C@H](N)C1 (some centres undefined),
> 256,> 256,> 80,> 256,> 256,> 256,> 256,> 256,> 256,CN(CP(C)(=O)O)NC(=O)C[C@H](N)C[C@@H](O)CN,
16,4,4.5,16,8,8,128,> 256,,CCNC[C@H](O)C[C@@H](N)CC(=O)NN(C)CC(=O)O,
16,4,2.3,16,8,4,128,128,256,CNC[C@H](O)C[C@@H](N)CC(=O)NN(C)CC(=O)O,16.3
> 256,> 256,> 80,> 256,> 256,> 256,> 256,> 256,> 256,CN(CC(=O)O)NC(=O)C[C@H](N)CC(O)CN1CCOCC1 (some centres undefined),
> 256,> 256,> 80,> 256,> 256,> 256,> 256,> 256,> 256,NC[C@H](O)C[C@@H](N)CC(=O)NOCC(=O)O,
> 256,> 256,> 80,> 256,> 256,> 256,> 256,> 256,> 256,CN(CC(=O)O)NC(=O)C[C@H](N)C[C@@H](O)CCN,
128,32,23.4,128,128,64,> 512,512,,CN(CC(=O)O)NC(=O)C[C@H](N)C[C@H](O)CN,
16,8,3.5,16,16,32,64,256,,CC(C)C[C@H](N)C(=O)NC[C@H](O)C[C@@H](N)CC(=O)NN(C)CC(=O)O,
8,2,1,4,4,2,32,32,32,CN(CC(=O)O)NC(=O)C[C@H](N)C[C@@H](O)CN [NEGAMYCIN],5.1
